The first assay concerns L6. Description: Cytotoxicity against rat L6 cells. The assay is classed as cell-based. Particulars: Rattus norvegicus, L6.
In turn, `CN(C)C12CC(OC(=O)c3ccccc3)C(C(c3ccccc3)C1)C(c1ccccc1)C2` (racemic) had a concentration for half-maximal inhibition (IC50) of 6.02 µM.
Still for that read-out and setting: to `O=C(OC1CC2(N3CCCC3)CC(c3ccccc3)C1C(c1ccccc1)C2)c1ccccc1` (racemic) belongs 8.41 µM; to `O=C(OC1CC2(N3CCCC3)CC(c3ccccc3)C1C(c1ccccc1)C2)c1ccncc1` (racemic; 11b), 26.9 µM.
For `OC1CC2(N3CCCCC3)CC(c3ccccc3)C1C(c1ccccc1)C2` (racemic), the half-inhibitory concentration (IC50) came out at 34.3 µM.
On the same count and under the same terms, the value for `OC1CC2(N3CCCC3)CC(c3ccccc3)C1C(c1ccccc1)C2` (racemic) was 35.4 µM; that for `O=C(OC1CC2(N3CCCC3)CC(c3ccccc3)C1C(c1ccccc1)C2)c1cccnc1` (racemic) was 18.7 µM.

Staying with this assay, now noted: l6.
In turn, `O=C(OC1CC2(N3CCCCC3)CC(c3ccccc3)C1C(c1ccccc1)C2)c1cccnc1` (stereo in doubt; 6c) gave an IC50 of 0.87 µM.
The same measure, in the same setting: the value for `CN(C)C12CC(OC(=O)c3cccnc3)C(C(c3ccccc3)C1)C(c1ccccc1)C2` (stereo in doubt; 6a) was 171 µM.
On to `O=C(OC1CC2(N3CCCC3)CC(c3ccccc3)C1C(c1ccccc1)C2)c1ccc(Cl)cc1` (stereo in doubt; 5b), for which the 50% inhibitory concentration (IC50) amounted to 74.9 µM.
`CN(C)C12CC(OC(=O)c3ccncc3)C(C(c3ccccc3)C1)C(c1ccccc1)C2` (racemic; 7a) returned an IC50 of 26.1 µM.
`O=C(OC1CC2(N3CCCC3)CC(c3ccccc3)C1C(c1ccccc1)C2)c1ccc(Cl)cc1` (racemic) gave an IC50 of 7.31 µM.
In turn, `O=C(OC1CC2(N3CCCCC3)CC(c3ccccc3)C1C(c1ccccc1)C2)c1ccncc1` (racemic; 7c) gave an IC50 of 113 µM.
Take `O=C(OC1CC2(N3CCCC3)CC(c3ccccc3)C1C(c1ccccc1)C2)c1ccccc1` (stereo in doubt; 4b): half-maximal inhibition (IC50) was put at 5.08 µM.
`CN(C)C12CC(OC(=O)c3ccc(Cl)cc3)C(C(c3ccccc3)C1)C(c1ccccc1)C2` (stereo in doubt; 5a) showed an IC50 of 9.46 µM.
The same measure, in the same setting: to `CN(C)C12CC(OC(=O)c3cccnc3)C(C(c3ccccc3)C1)C(c1ccccc1)C2` (racemic) belongs 12.2 µM; to `O=C(OC1CC2(N3CCCCC3)CC(c3ccccc3)C1C(c1ccccc1)C2)c1cccnc1` (racemic), 21.3 µM; to `O=C(OC1CC2(N3CCCC3)CC(c3ccccc3)C1C(c1ccccc1)C2)c1cccnc1` (stereo in doubt; 6b), 24.4 µM.
`O=C(OC1CC2(N3CCCCC3)CC(c3ccccc3)C1C(c1ccccc1)C2)c1ccccc1` (racemic) displayed an IC50 of 17.2 µM.
Still for that read-out and setting: the value for `O=C(OC1CC2(N3CCCCC3)CC(c3ccccc3)C1C(c1ccccc1)C2)c1ccncc1` (racemic; 11c) was 21.3 µM.
Still for that read-out and setting: the value for `CN(C)C12CC(OC(=O)c3ccc(Cl)cc3)C(C(c3ccccc3)C1)C(c1ccccc1)C2` (racemic) was 4.35 µM; that for `O=C(OC1CC2(N3CCCCC3)CC(c3ccccc3)C1C(c1ccccc1)C2)c1ccccc1` (stereo in doubt; 4c) was 97.3 µM; that for `CN(C)C12CC(OC(=O)c3ccccc3)C(C(c3ccccc3)C1)C(c1ccccc1)C2` (stereo in doubt; 4a) was 9.88 µM.
`CN(C)C12CC(OC(=O)c3ccncc3)C(C(c3ccccc3)C1)C(c1ccccc1)C2` (racemic; 11a) displayed an IC50 of 12.5 µM.
`O=C(OC1CC2(N3CCCCC3)CC(c3ccccc3)C1C(c1ccccc1)C2)c1ccc(Cl)cc1` (racemic) had an IC50 of 23 µM.
The same measure, in the same setting: to `CN(C)C12CC(O)C(C(c3ccccc3)C1)C(c1ccccc1)C2` (racemic) belongs 158 µM; to `O=C(OC1CC2(N3CCCC3)CC(c3ccccc3)C1C(c1ccccc1)C2)c1ccncc1` (racemic; 7b), 27.4 µM; to `O=C(OC1CC2(N3CCCCC3)CC(c3ccccc3)C1C(c1ccccc1)C2)c1ccc(Cl)cc1` (stereo in doubt; 5c), 104 µM.

A further assay concerns Plasmodium falciparum. Put plainly: Antiprotozoal activity against chloroquine and pyrimethamine-resistant Plasmodium falciparum K1. In kind it is functional, organism-based.
Settings: not given
In outline: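 Read-out was IC50 against the K1 strain of P. falciparum, which is resistant to chloroquine and pyrimethamine. The table footnote gives values from two independent experiments.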
With `CN(C)C12CC(OC(=O)c3ccccc3)C(C(c3ccccc3)C1)C(c1ccccc1)C2` (racemic), the IC50 came out at 1.18 µM.
The compound `CN(C)C12CC(OC(=O)c3cccnc3)C(C(c3ccccc3)C1)C(c1ccccc1)C2` (stereo in doubt; 6a) came in with an IC50 of 1.49 µM.
For the compound `O=C(OC1CC2(N3CCCC3)CC(c3ccccc3)C1C(c1ccccc1)C2)c1ccc(Cl)cc1` (stereo in doubt; 5b), the IC50 was 0.47 µM.
On to `O=C(OC1CC2(N3CCCC3)CC(c3ccccc3)C1C(c1ccccc1)C2)c1ccccc1` (racemic), for which half-maximal inhibition (IC50) required 0.8 µM.
`CN(C)C12CC(OC(=O)c3ccncc3)C(C(c3ccccc3)C1)C(c1ccccc1)C2` (racemic; 7a) yielded an IC50 of 1.14 µM.
Still for that read-out and setting: to `O=C(OC1CC2(N3CCCCC3)CC(c3ccccc3)C1C(c1ccccc1)C2)c1ccncc1` (racemic; 7c) belongs 0.65 µM; to `O=C(OC1CC2(N3CCCC3)CC(c3ccccc3)C1C(c1ccccc1)C2)c1ccccc1` (stereo in doubt; 4b), 4.5 µM; to `O=C(OC1CC2(N3CCCC3)CC(c3ccccc3)C1C(c1ccccc1)C2)c1ccncc1` (racemic; 11b), 4.49 µM.
`CN(C)C12CC(OC(=O)c3ccc(Cl)cc3)C(C(c3ccccc3)C1)C(c1ccccc1)C2` (stereo in doubt; 5a) showed an IC50 of 0.55 µM.
`CN(C)C12CC(OC(=O)c3cccnc3)C(C(c3ccccc3)C1)C(c1ccccc1)C2` (racemic): the IC50 worked out at 0.5 µM.
For `O=C(OC1CC2(N3CCCC3)CC(c3ccccc3)C1C(c1ccccc1)C2)c1cccnc1` (stereo in doubt; 6b), 0.2 µM corresponded to half-maximal inhibition (IC50).
`OC1CC2(N3CCCCC3)CC(c3ccccc3)C1C(c1ccccc1)C2` (racemic): the IC50 stood at 2.77 µM.
On to `CN(C)C12CC(OC(=O)c3ccc(Cl)cc3)C(C(c3ccccc3)C1)C(c1ccccc1)C2` (racemic), for which inhibition was half-maximal at 1.11 µM (IC50).
In turn, `O=C(OC1CC2(N3CCCCC3)CC(c3ccccc3)C1C(c1ccccc1)C2)c1ccccc1` (stereo in doubt; 4c) came in with an IC50 of 0.66 µM.
`CN(C)C12CC(OC(=O)c3ccccc3)C(C(c3ccccc3)C1)C(c1ccccc1)C2` (stereo in doubt; 4a) returned an IC50 of 2.47 µM.
`CN(C)C12CC(OC(=O)c3ccncc3)C(C(c3ccccc3)C1)C(c1ccccc1)C2` (racemic; 11a): the half-inhibitory concentration (IC50) worked out at 0.49 µM.
Compound `CN(C)C12CC(O)C(C(c3ccccc3)C1)C(c1ccccc1)C2` (racemic) gave an IC50 of 13.1 µM.
`O=C(OC1CC2(N3CCCC3)CC(c3ccccc3)C1C(c1ccccc1)C2)c1ccncc1` (racemic; 7b) showed an IC50 of 0.86 µM.
`O=C(OC1CC2(N3CCCCC3)CC(c3ccccc3)C1C(c1ccccc1)C2)c1ccc(Cl)cc1` (stereo in doubt; 5c) yielded an IC50 of 0.79 µM.
Same read-out and setting: to `O=C(OC1CC2(N3CCCC3)CC(c3ccccc3)C1C(c1ccccc1)C2)c1cccnc1` (racemic) belongs 2.34 µM.

Staying with this assay, now noted: Plasmodium falciparum, K1.
As for `O=C(OC1CC2(N3CCCCC3)CC(c3ccccc3)C1C(c1ccccc1)C2)c1cccnc1` (stereo in doubt; 6c), the IC50 was determined as 0.48 µM.
Compound `O=C(OC1CC2(N3CCCC3)CC(c3ccccc3)C1C(c1ccccc1)C2)c1ccc(Cl)cc1` (racemic) showed an IC50 of 0.76 µM.
As for `O=C(OC1CC2(N3CCCCC3)CC(c3ccccc3)C1C(c1ccccc1)C2)c1ccccc1` (racemic), the 50% inhibitory concentration (IC50) stood at 0.77 µM.
For `O=C(OC1CC2(N3CCCCC3)CC(c3ccccc3)C1C(c1ccccc1)C2)c1ccncc1` (racemic; 11c), the midpoint of inhibition, the IC50, lay at 0.62 µM.
The compound `O=C(OC1CC2(N3CCCCC3)CC(c3ccccc3)C1C(c1ccccc1)C2)c1ccc(Cl)cc1` (racemic) yielded an IC50 of 1.12 µM.
Regarding `OC1CC2(N3CCCC3)CC(c3ccccc3)C1C(c1ccccc1)C2` (racemic), the IC50 came to 1.23 µM.

Another assay has as its system Trypanosoma brucei rhodesiense. Put plainly: Antiprotozoal activity against Trypanosoma brucei rhodesiense STIB900. In kind it is functional, organism-based.
Settings: not given
Consider `CN(C)C12CC(OC(=O)c3cccnc3)C(C(c3ccccc3)C1)C(c1ccccc1)C2` (stereo in doubt; 6a), for which the IC50 was found to be 15.9 µM.
`O=C(OC1CC2(N3CCCC3)CC(c3ccccc3)C1C(c1ccccc1)C2)c1ccc(Cl)cc1` (stereo in doubt; 5b) came in with an IC50 of 6.27 µM.
`O=C(OC1CC2(N3CCCC3)CC(c3ccccc3)C1C(c1ccccc1)C2)c1ccccc1` (racemic) yielded an IC50 of 0.96 µM.
Take `CN(C)C12CC(OC(=O)c3ccncc3)C(C(c3ccccc3)C1)C(c1ccccc1)C2` (racemic; 7a): the half-inhibitory concentration (IC50) turned out to be 3.16 µM.
As for `O=C(OC1CC2(N3CCCC3)CC(c3ccccc3)C1C(c1ccccc1)C2)c1ccc(Cl)cc1` (racemic), the half-maximal inhibitory concentration (IC50) was 0.86 µM.
The compound `O=C(OC1CC2(N3CCCCC3)CC(c3ccccc3)C1C(c1ccccc1)C2)c1ccncc1` (racemic; 7c) had an IC50 of 16.9 µM.
Still for that read-out and setting: the value for `O=C(OC1CC2(N3CCCC3)CC(c3ccccc3)C1C(c1ccccc1)C2)c1ccccc1` (stereo in doubt; 4b) was 4.95 µM.
Still for that read-out and setting: to `O=C(OC1CC2(N3CCCC3)CC(c3ccccc3)C1C(c1ccccc1)C2)c1ccncc1` (racemic; 11b) belongs 1.44 µM.
For the compound `CN(C)C12CC(OC(=O)c3ccc(Cl)cc3)C(C(c3ccccc3)C1)C(c1ccccc1)C2` (stereo in doubt; 5a), half-maximal inhibition (IC50) required 1.06 µM.
The same measure, in the same setting: to `CN(C)C12CC(OC(=O)c3cccnc3)C(C(c3ccccc3)C1)C(c1ccccc1)C2` (racemic) belongs 1.52 µM; to `O=C(OC1CC2(N3CCCC3)CC(c3ccccc3)C1C(c1ccccc1)C2)c1cccnc1` (stereo in doubt; 6b), 0.62 µM; to `O=C(OC1CC2(N3CCCCC3)CC(c3ccccc3)C1C(c1ccccc1)C2)c1ccccc1` (racemic), 3.12 µM.
The same measure, in the same setting: to `O=C(OC1CC2(N3CCCCC3)CC(c3ccccc3)C1C(c1ccccc1)C2)c1ccncc1` (racemic; 11c) belongs 3.35 µM; to `OC1CC2(N3CCCCC3)CC(c3ccccc3)C1C(c1ccccc1)C2` (racemic), 13.1 µM.
Regarding `O=C(OC1CC2(N3CCCCC3)CC(c3ccccc3)C1C(c1ccccc1)C2)c1ccccc1` (stereo in doubt; 4c), inhibition was half-maximal at 15 µM (IC50).
On the same count and under the same terms, the value for `CN(C)C12CC(OC(=O)c3ccccc3)C(C(c3ccccc3)C1)C(c1ccccc1)C2` (stereo in doubt; 4a) was 1.53 µM; that for `O=C(OC1CC2(N3CCCCC3)CC(c3ccccc3)C1C(c1ccccc1)C2)c1ccc(Cl)cc1` (racemic) was 1.76 µM.
The same measure, in the same setting: to `CN(C)C12CC(O)C(C(c3ccccc3)C1)C(c1ccccc1)C2` (racemic) belongs 3.64 µM; to `O=C(OC1CC2(N3CCCC3)CC(c3ccccc3)C1C(c1ccccc1)C2)c1ccncc1` (racemic; 7b), 3.49 µM.
On the same count and under the same terms, to `O=C(OC1CC2(N3CCCCC3)CC(c3ccccc3)C1C(c1ccccc1)C2)c1ccc(Cl)cc1` (stereo in doubt; 5c) belongs 37.6 µM.

The same assay, now with this note: Trypanosoma brucei.
`CN(C)C12CC(OC(=O)c3ccccc3)C(C(c3ccccc3)C1)C(c1ccccc1)C2` (racemic) registered an IC50 of 1.12 µM.
In turn, `O=C(OC1CC2(N3CCCCC3)CC(c3ccccc3)C1C(c1ccccc1)C2)c1cccnc1` (stereo in doubt; 6c) registered an IC50 of 70.9 µM.
In turn, `CN(C)C12CC(OC(=O)c3ccc(Cl)cc3)C(C(c3ccccc3)C1)C(c1ccccc1)C2` (racemic) registered an IC50 of 2.04 µM.
As for `CN(C)C12CC(OC(=O)c3ccncc3)C(C(c3ccccc3)C1)C(c1ccccc1)C2` (racemic; 11a), the IC50 stood at 1.68 µM.
`OC1CC2(N3CCCC3)CC(c3ccccc3)C1C(c1ccccc1)C2` (racemic) showed an IC50 of 2.53 µM.
`O=C(OC1CC2(N3CCCC3)CC(c3ccccc3)C1C(c1ccccc1)C2)c1cccnc1` (racemic) showed a 50% inhibitory concentration (IC50) of 1.07 µM.

One may read the IC50 as the concentration that inhibits the measured activity by half. A lower IC50 goes with greater potency.

For the origin of these results see ChEMBL document CHEMBL1149817, “Epimers of bicyclo[2.2.2]octan-2-ol derivatives with antiprotozoal activity” (Eur J Med Chem, 2008).
